Source: PubChem (several laboratories)
A selection: hits, their analogues and other compounds. The true share with any hit is near 1.1%.
GC-A act: GC-A stimulated cGMP production enhancers – HEK293 GC-A cells, cGMP TR-FRET, EC30 ANP, primary screen; Atrial natriuretic peptide receptor 1 (Homo sapiens), P16066; 0% at EC30 ANP, 100% saturating ANP; activation, % at 10 µM; 370,000 compounds, 0.14% hits; AID 1671463, 2021; in the data active means activation above about 40%
A1 inh: caspase 3/7 activation in MEF A1-2A-BIM cells, primary screen, A1 inhibitor project, cell-based, luminescence, HTS; Caspase-Glo 3/7 luminescence, 3 h; percent of clofoctol response, vehicle zero; caspase activation, % (concentration not given with the values); 330,000 compounds, 0.066% hits;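 active means over half of replicate activation scores above 10%, or exactly half above 10 with the replicate mean above 10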
SKN-1 inh: suppressors of acrylamide-induced Pgst-4::GFP reporter in worms, primary screen, SKN-1 inhibitor project, whole organism, uHTS, GFP/RFP fluorescence ratio, strain VP596. C. elegans VP596 Pgst-4::GFP/RFP ratio, 24 h. inhibition, % at 21.8 µM. 360,000 compounds, 0.49% hits. AID 624304, 2012;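 active means interference check ratio from 0.5 to 1.5 plus GFP to RFP signal ratio inhibition reaching or exceeding a fixed threshold, cut at about 30% in these data, passing the limit was not always enough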
MT1-MMP act inh: blockers of MT1-MMP proenzyme processing, primary screen, HT1080 RFP-PRO-GFP cells, GFP/RFP fluorescence; Matrix metalloproteinase-14 (Homo sapiens), P50281; GFP/RFP ratio fluorescence, overnight; percent of plate control window, DMSO zero; GFP/RFP ratio change, % at 20 µM; 360,000 compounds, 0.061% hits; AID 651647, 2012;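 active means GFP/RFP ratio change of at least 30% with cell ATP level not reduced by more than half and red fluorescence within 50% of control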
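Test system: HT1080 cells expressing an RFP-PRO-GFP fluorescent reporter construct / Compound dosing: single-point 20 µM compound, 1% DMSO / Schedule: cells overnight before dosing, compound overnight, 37 °C, 5% CO2 / Evaluation: GFP/RFP fluorescence ratio / Control set: DMSO and RFP-L50D-GFP cell wells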
GC-B act: human GC-B receptor activators, primary screen, HEK293 GC-B cells, cGMP TR-FRET, EC30 CNP. Atrial natriuretic peptide receptor 2 (Homo sapiens), P20594. activation, % at 10 µM. 0% at EC30 CNP, 100% saturating CNP. 370,000 compounds, 0.11% hits;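 active means activation at 10 µM reaching about 35% in either raw or pattern-adjusted values, limit read from the data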
Tb MetRS inh: T. brucei MetRS inhibitors, primary screen, biochemical, luminescence; inhibition, % at 11.9 µM; methionyl-tRNA synthetase (Trypanosoma brucei brucei); 360,000 compounds, 0.4% hits; purified T. brucei MetRS, ATP depletion, Kinase-Glo luminescence;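 active means inhibition above a per-plate cutoff of the control wells' mean inhibition plus 3 SD, cut at about 5.5% in these data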;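 further: 0% = DMSO wells median and 100% = median of wells with control inhibitor compound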
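System: purified T. brucei MetRS enzyme / Detection: Kinase-Glo luciferase luminescence reporting remaining unconsumed ATP / Medium: HEPES buffer with MgCl2, KCl, DTT, spermine, BSA, pyrophosphatase / Replication: singlicate, one well per compound / Evaluation: percent inhibition relative to median high and low control wells / Schedule: 2 h aminoacylation at 25 °C after 15 min preincubation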
TbMetRS confirm: T. brucei MetRS inhibitors, confirmation, biochemical, luminescence | shares compounds with Tb MetRS inh | T. brucei MetRS enzyme, luminescence (ATP depletion) | inhibition, % at 11.9 µM | 1,400 compounds, 93% hits; in the data active means inhibition above about 7%
Jurkat tox: Jurkat T cell cytotoxicity, cytotoxicity control for T. brucei MetRS inhibitor project, luminescence, high throughput; 1,400 compounds, 12% hits; shares compounds with Tb MetRS inh; inhibition, % at 8.3 µM; Jurkat cells viability, ATP luminescence; AID 624413, 2012; in the data active means inhibition above about 15%;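 further: 0% = vehicle and 100% = reference inhibitor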
TbMetRS FP orth: T. brucei MetRS inhibitors, orthogonal assay for T. brucei MetRS inhibitor project, biochemical, fluorescence polarization | purified T. brucei MetRS | 1,400 compounds, 44% hits | shares compounds with Tb MetRS inh | inhibition, % at 11.9 µM; in the data active means inhibition above about 17%;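 further: 0% = vehicle wells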
Numbers without * were called inactive.

CC1(C)CC(=O)C=C(Nc2ccccc2NC(=O)c2cccc(F)c2F)C1 was read as GC-A act -2 and GC-B act 3.
Screening Cc1[nH]c2ccccc2c1NC(=O)CN1CCN(C(=O)c2ccco2)CC1 returned GC-A act 1, A1 inh 1, SKN-1 inh -8, MT1-MMP act inh -1, GC-B act 2 and Tb MetRS inh 0.
`Cc1cc(-c2ccc(C(C)C)c(S(=O)(=O)N3CCN(c4ccccn4)CC3)c2)on1` gave GC-A act -4, A1 inh 0, SKN-1 inh -6, MT1-MMP act inh -4, GC-B act -4, Tb MetRS inh 8.0*, TbMetRS confirm 12*, Jurkat tox 51* and TbMetRS FP orth 4.
O=C1CC(SCCc2nc3ccccc3[nH]2)C(=O)N1c1ccc(F)c(Cl)c1 (stereo not drawn) was read as GC-A act 1, A1 inh -2, SKN-1 inh -6, MT1-MMP act inh 3, GC-B act 0, Tb MetRS inh 33*, TbMetRS confirm 54*, Jurkat tox 1 and TbMetRS FP orth 30*.
Screening C(=C\c1ccccn1)/c1ccccn1 returned GC-A act 1, A1 inh -2, SKN-1 inh 16, MT1-MMP act inh 0, GC-B act -1 and Tb MetRS inh 0.
Screening Cc1ccccc1Cn1cc(CN2[C@@H](Cc3ccccc3)COc3cc(Br)ccc3S2(=O)=O)nn1 returned GC-A act -3 and GC-B act 14.
`O=C1[C@@H]2Cc3c([nH]c4ccccc34)C(c3cccc([N+](=O)[O-])c3)N2C(=O)CN1C1CCN(Cc2ccccc2)CC1` (stereo partly drawn) gave GC-A act -12, A1 inh 0, SKN-1 inh 11, MT1-MMP act inh -4, GC-B act -13, Tb MetRS inh 91*, TbMetRS confirm 94*, Jurkat tox 0 and TbMetRS FP orth 74*.
`Cc1ccc(S(=O)(=O)N2CCC(=O)CC2)cc1` gave GC-A act 3, A1 inh 0, SKN-1 inh 2, MT1-MMP act inh -1, GC-B act -1 and Tb MetRS inh 0.
COc1cccc(CC(=O)Nc2nc3ccccc3[nH]2)c1 was read as GC-A act 9, A1 inh 0, SKN-1 inh -18, MT1-MMP act inh 2, GC-B act -1, Tb MetRS inh 6.0*, TbMetRS confirm 14*, Jurkat tox 0 and TbMetRS FP orth 7.
For Clc1ccc(N2CCN(c3cnc4ccccc4n3)CC2)cc1 the results were GC-A act -2, A1 inh 0, SKN-1 inh 33, MT1-MMP act inh 1, GC-B act -3 and Tb MetRS inh 0.
CC(C)NCCOCCOc1ccc(Cl)cc1Br was read as GC-A act -1, A1 inh 1, SKN-1 inh 8, MT1-MMP act inh -1, GC-B act -3 and Tb MetRS inh 1.
For CCC[C@H]1[C@@H](NC(=O)c2cccc(C(F)(F)F)c2)CC[C@@]23CCCN2C(=O)CCC[C@@H]13 the results were GC-A act -17 and GC-B act -20.
